# Source: ChEMBL document CHEMBL1121910, “N-(Methanesulfonyl)-16-phenoxyprostaglandincarboxamides: tissue-selective, uterine stimulants” (1981)
# Assays:
# [1] = test system: Mus musculus; assay: Relative potency of compound versus PGE-2 (0.3-3.0mg/mL, iv)for induction of diarrhoea in conscious mice; format: functional
# In short: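 Groups of six conscious mice, iv. Relative potency was estimated from concentration-response curves for diarrhea induction against PGE2 given at 0.3–3.0 mg/kg iv.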
# [2] = test system: Rattus norvegicus; assay: Relative potency (50 ug/kg) for inhibition of pentagastrin-stimulated gastric acid secretion in anesthetized rats; format: functional, Stomach
# [3] = organism: Cavia porcellus; assay: Relative spasmogenic potency in an in vitro guinea pig uteri assay.; format: functional
# [4] = test system: Cavia porcellus; assay: Percent protection against histamine-induced bronchoconstriction in conscious guinea pig.; format: functional; design: concentration or dose not given beside the values
# [5] = test system: Canis familiaris; assay: Compound versus PGE-2 (0.1 ug/kg, iv) was tested for effects on blood pressure in anesthetized dogs; Depressor; format: functional, Canis lupus familiaris
# In short: (§1)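 Anesthetized dogs responsive to PGE2 (at least two per compound); iv dosing. Blood pressure threshold dose expressed relative to PGE2 reference at 0.1 μg/kg iv; direction noted as depressor (−) or pressor (+).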
# [6] = test system: Cavia porcellus; assay: Relative ability to cause abortion in conscious guinea pigs compared to PGE-2.; format: functional
# [7] = test system: Mus musculus; assay: Relative potency of compound versus PGE-2 (0.3-3.0mg/mL, iv) for induction of diarrhoea in conscious mice; NE = no effect at one tenth the minimum effective dose for PGE-2; format: functional, organism-based
# [8] = test system: Canis familiaris; assay: Compound versus PGE-2 (0.1 ug/kg, iv) was tested for effects on blood pressure in anesthetized dogs; format: functional, Canis lupus familiaris; in short: as §1
# [9] = test system: Mus musculus; assay: Relative potency of compound versus PGE-2 (0.3-3.0mg/mL, iv) for induction of diarrhoea in conscious mice; NE = no effect at 10 times the ED50 for PGE-2; format: functional, organism-based
# [10] = test system: Mus musculus; assay: Relative potency of compound versus PGE-2 (0.3-3.0mg/mL, iv) for induction of diarrhoea in conscious mice; Depressor; format: functional
# [11] = test system: Canis familiaris; assay: Compound versus PGE-2 (0.1 ug/kg, iv) was tested for effects on blood pressure in anesthetized dogs; Pressor; format: functional, Canis lupus familiaris; in short: as §1
Structure (SMILES),Relative potency [1],Relative potency [2],Relative potency [3],Protection [4] [%],Relative threshold dose [5],Relative potency [6],Relative potency [7],Relative potency [5],Relative potency [8],Relative potency [9],Relative potency [10],Relative threshold dose [11]
CS(=O)(=O)NC(=O)CCC/C=C\C[C@H]1C(=O)C=CC1/C=C/[C@@H](O)COc1ccccc1 (stereo not given in full),10,200,0.2,9,2.5,<100,,,,,,
Cc1cccc(OC[C@H](O)/C=C/C2[C@H](O)CC(=O)[C@@H]2C/C=C\CCCC(=O)NS(C)(=O)=O)c1 (stereo not given in full),,125,4,44,,<1000,No effect,0.5,,,,
CCCCC(C)(C)[C@H](O)/C=C/C1[C@H](O)CC(=O)[C@@H]1C/C=C\CCCC(=O)O (stereo not given in full),5300,400,33,41,10,<100,,,,,,
COc1cccc(OC[C@H](O)/C=C/C2[C@H](O)CC(=O)[C@@H]2C/C=C\CCCC(=O)NS(C)(=O)=O)c1 (stereo not given in full),,0,1,25,,<1000,,,<0.5,No effect,,
COc1ccc(OC[C@H](O)/C=C/C2[C@H](O)CC(=O)[C@@H]2C/C=C\CCCC(=O)NS(C)(=O)=O)cc1 (stereo not given in full),,600,10,13,,< 1000,,,<0.5,,,
O=C(O)CCC/C=C\C[C@H]1C(=O)C[C@@H](O)C1/C=C/[C@@H](O)COc1ccccc1 (stereo not given in full),150,530,75,9,10,300,,,,,,
CS(=O)(=O)NC(=O)CCC/C=C\C[C@H]1C(=O)C[C@@H](O)C1/C=C/[C@@H](O)CCc1ccccc1 (stereo not given in full),,,75,0,,<100,,,2.5,,2.5,
CS(=O)(=O)NC(=O)CCC/C=C\C[C@H]1C(=O)C[C@@H](O)C1/C=C/[C@@H](O)COc1cccs1 (stereo not given in full),,,50,28,,300,,,0.5,,,
CCS(=O)(=O)NC(=O)CCC/C=C\C[C@H]1C(=O)C[C@@H](O)C1/C=C/[C@@H](O)COc1ccccc1 (stereo not given in full),,,85,9,,3000,,1,,,,
CS(=O)(=O)NC(=O)CCC/C=C\C[C@H]1C(=O)C[C@@H](O)C1/C=C/[C@@H](O)COc1ccc(Cl)cc1 (stereo not given in full),,1200,90,9,,10000,,0.5,,,,
CS(=O)(=O)NC(=O)CCC/C=C\C[C@H]1C(=O)C[C@@H](O)C1/C=C/[C@@H](O)COc1cccc(Cl)c1 (stereo not given in full),,140,46,28,,1000,,,,,,
CS(=O)(=O)NC(=O)CCC/C=C\C[C@H]1C(=O)C[C@@H](O)[C@@H]1/C=C/[C@@H](O)COc1ccccc1 [SULPROSTONE],,450,115,10,,3000,,0.5,,,,
CS(=O)(=O)NC(=O)CCC/C=C\C[C@H]1C(=O)C[C@@H](O)C1/C=C/[C@@H](O)COc1ccc(F)cc1 (stereo not given in full),,,120,3,,3000,,,,,,
CS(=O)(=O)NC(=O)CCC/C=C\C[C@H]1C(=O)C[C@@H](O)C1/C=C/[C@@H](O)COc1cccc(C(F)(F)F)c1 (stereo not given in full),,,0.5,16,,<100,No effect,,<0.5,,,
CCCCC[C@H](O)/C=C/[C@H]1[C@H](O)CC(=O)[C@@H]1C/C=C\CCCC(=O)O [DINOPROSTONE],100,100,100,100,,100,,,,,,
CS(=O)(=O)NC(=O)CCC/C=C\C[C@@H]1C(/C=C/[C@@H](O)COc2ccccc2)[C@H](O)C[C@@H]1O (stereo not given in full),,,10,3,,1000,,,10,,,
O=C(CCC/C=C\C[C@H]1C(=O)C[C@@H](O)C1/C=C/[C@@H](O)COc1ccccc1)NS(=O)(=O)c1ccccc1 (stereo not given in full),,370,5,13,,1000,,,<0.5,,,
CS(=O)(=O)NC(=O)CCC/C=C\CC1=C(/C=C/[C@@H](O)COc2ccccc2)CCC1=O,60,80,1.2,0,,<100,,,,,,10
